Laboratory results reported in ChEMBL document CHEMBL1811827, “Novel nonsecosteroidal vitamin D3 carboxylic acid analogs for osteoporosis, and SAR analysis” (Bioorg Med Chem, 2011).
Values belong to the molecule of their own block, whether it stands above or below them.

Legend:
[1] = Oral bioavailability in Sprague-Dawley rat at 100 ug/kg; type: ADME, organism-based; conditions: in vivo, 0.1 mg/kg
Outline: (§1)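 Rats given 100 µg/kg orally or intravenously; F, T1/2, Cmax, AUCinf, MRT and total clearance derived.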

[2] = AUC (infinity) in Sprague-Dawley rat at 100 ug/kg, po; type: ADME, organism-based; design: dose 100 ug/kg, time infinity, route oral; conditions: plasma, 0.1 mg/kg; outline: as §1
[3] = molecular target: T1, Vitamin D3 receptor (Homo sapiens) (UniProt P11473); test: Agonist activity at human VDR in human MG63 cells assessed as stimulation of osteocalcin production by enzyme immunoassay relative to 1,25(OH)2D3; type: functional, cell-based; design: concentration or dose not given beside the values; conditions: MG-63
T1 sequence (whole entry): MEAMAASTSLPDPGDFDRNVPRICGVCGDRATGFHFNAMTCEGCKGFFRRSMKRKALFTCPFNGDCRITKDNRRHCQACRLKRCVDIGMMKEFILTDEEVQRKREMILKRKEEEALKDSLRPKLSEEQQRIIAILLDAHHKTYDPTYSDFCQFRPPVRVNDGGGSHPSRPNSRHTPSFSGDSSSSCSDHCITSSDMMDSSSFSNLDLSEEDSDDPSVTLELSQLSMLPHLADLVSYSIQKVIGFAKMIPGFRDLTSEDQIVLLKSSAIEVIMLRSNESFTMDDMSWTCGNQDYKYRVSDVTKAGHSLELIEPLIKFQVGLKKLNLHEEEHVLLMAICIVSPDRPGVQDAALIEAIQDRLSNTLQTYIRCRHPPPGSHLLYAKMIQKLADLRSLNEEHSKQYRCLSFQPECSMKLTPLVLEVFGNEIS

[4] = Half life in Sprague-Dawley rat at 100 ug/kg, po; type: ADME, organism-based; conditions: in vivo, 0.1 mg/kg; outline: as §1
[5] = Half life in Sprague-Dawley rat at 100 ug/kg, iv; type: ADME, organism-based; conditions: in vivo, 0.1 mg/kg; outline: as §1
[6] = Mean residence time in Sprague-Dawley rat at 100 ug/kg, iv; type: ADME, organism-based; conditions: in vivo, 0.1 mg/kg; outline: as §1
[7] = Cmax in Sprague-Dawley rat at 100 ug/kg, po; type: ADME, organism-based; design: dose 100 ug/kg, route oral; conditions: in vivo, 0.1 mg/kg; outline: as §1
[8] = molecular target: T1, Vitamin D3 receptor (Homo sapiens); test: Agonist activity at human VDR in human MG63 cells assessed as stimulation of VDRE-mediated luciferase reporter gene activity relative to 1,25(OH)2D3; type: functional, cell-based; design: concentration or dose not given beside the values; conditions: MG-63
[9] = Total clearance in Sprague-Dawley rat at 100 ug/kg, po; type: ADME, organism-based; conditions: in vivo, 0.1 mg/kg; outline: as §1
Rattus norvegicus [10] = test: Toxicity in ovariectomized Sprague-Dawley rat osteoporosis model assessed as body weight loss at […], po administered once daily for 5 times per week; type: organism-based; conditions: in vivo
[11] = Mean residence time in Sprague-Dawley rat at 100 ug/kg, po; type: ADME, organism-based; conditions: in vivo, 0.1 mg/kg; outline: as §1
Rattus norvegicus [12] = test: Toxicity in ovariectomized Sprague-Dawley rat osteoporosis model assessed as induction of hypercalcemia at […], po administered once daily for 5 times per week; type: organism-based; conditions: in vivo
Rattus norvegicus [13] = test: Toxicity in ovariectomized Sprague-Dawley rat osteoporosis model assessed as induction of hypercalcemia at 2 ug/kg, po administered once daily for 5 times per week; type: organism-based; conditions: in vivo, 0.002 mg/kg
Outline: (§2)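 Female Sprague–Dawley rats, 8 weeks old, ovariectomized or sham-operated; from one day post-surgery, OVX groups (n = 8) given 0.22, 0.67 or 2.0 µg/kg orally in MCT vehicle (1 mL/kg), five times per week for 4 weeks. 24 h after last dose, serum calcium by autoanalyzer and distal femur BMD by dual-energy X-ray absorptiometry.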

Rattus norvegicus [14] = test: Toxicity in ovariectomized Sprague-Dawley rat osteoporosis model assessed as body weight loss at 2 ug/kg, po administered once daily for 5 times per week; type: organism-based; conditions: in vivo, 0.002 mg/kg
Rattus norvegicus [15] = test: Prevention of bone mineral density loss in ovariectomized Sprague-Dawley rat osteoporosis model administered orally once daily for 5 times per week; type: functional, organism-based; outline: as §2
[16] = Total clearance in Sprague-Dawley rat at 100 ug/kg, iv; type: ADME, organism-based; conditions: in vivo, 0.1 mg/kg; outline: as §1
[17] = AUC (infinity) in Sprague-Dawley rat at 100 ug/kg, iv; type: ADME, organism-based; design: dose 100 ug/kg, time infinity, route intravenous; conditions: plasma, 0.1 mg/kg; outline: as §1

bioavailability [1]: 13%
AUC(0-inf) [2]: 151 ng·h/mL
Activity [3]: 484%
half-life [4]: 8 h
half-life [5]: 10.6 h
MRT [6]: 9.2 h
Cmax [7]: 11.6 ng/mL
Activity [8]: 20%
CL/F [9]: 11.5 mL/min/kg
MRT [11]: 12.3 h
clearance [16]: 1.47 mL/min/kg
AUC(0-inf) [17]: 1150 ng·h/mL
Compound: CCC(CC)(c1ccc(OCC(O)C(C)(C)C)c(C)c1)c1ccc(OC[C@@H](O)CCC(=O)O)c(C)c1 (mixture of isomers)
Activity (Rattus norvegicus [10]): Non-toxic
Activity (Rattus norvegicus [12]): Non-toxic
Activity (Rattus norvegicus [13]): Toxic
Activity (Rattus norvegicus [14]): Toxic
inhibition (Rattus norvegicus [15]): Dose-dependent effect

bioavailability [1]: 33%
AUC(0-inf) [2]: 10.9 ng·h/mL
Activity [3]: 205%
half-life [4]: 3.1 h
half-life [5]: 1.3 h
MRT [6]: 0.5 h
Cmax [7]: 3.6 ng/mL
Activity [8]: 19%
CL/F [9]: 156 mL/min/kg
MRT [11]: 3.8 h
clearance [16]: 50.9 mL/min/kg
AUC(0-inf) [17]: 32.9 ng·h/mL
Compound: CCC(CC)(c1ccc(OCCCCC(=O)O)c(C)c1)c1ccc(OCC(O)C(C)(C)C)c(C)c1 (racemic)

Activity [3]: 68%
Activity [8]: 52%
Compound: CCC(CC)(c1ccc(CCC(O)C(C)(C)C)c(C)c1)c1ccc(OC[C@@H](O)CCC(=O)O)c(C)c1 (mixture of isomers)

Activity [3]: 368%
Activity [8]: 31%
Compound: CCC(CC)(c1ccc(CCC(O)C(C)(C)C)c(C)c1)c1ccc(OCCCCC(=O)O)c(C)c1 (racemic)

Activity [3]: 168%
Activity [8]: 16%
Compound: CCC(CC)(c1ccc(CCC(O)C(C)(C)C)c(C)c1)c1ccc(OCCCCCC(=O)O)c(C)c1 (racemic)

Activity [3]: < 13%
Activity [8]: 2.6%
Compound: CCC(CC)(c1ccc(OCCCC(=O)O)c(C)c1)c1ccc(OCC(O)C(C)(C)C)c(C)c1 (racemic)

Activity [3]: < 13%
Activity [8]: 1.4%
Compound: CCC(CC)(c1ccc(OCC(=O)O)c(C)c1)c1ccc(OCC(O)C(C)(C)C)c(C)c1 (racemic)

Activity [3]: 49%
Activity [8]: 6.2%
Compound: CCC(CC)(c1ccc(OCCC(=O)O)c(C)c1)c1ccc(OCC(O)C(C)(C)C)c(C)c1 (racemic)

Activity [3]: 9.3%
Activity [8]: 2.2%
Compound: CCC(CC)(c1ccc(CCC(O)C(C)(C)C)c(C)c1)c1ccc(OCCCCCCC(=O)O)c(C)c1 (racemic)
